Blank lines part the entries; values can stand above or below the compound they belong to.
Assays:
[1] = molecular target: T1, Dual specificity protein kinase CLK3 (Homo sapiens, UniProt P49761); assay: Inhibition of recombinant CLK3 (unknown origin) using Ac-ERMRPRKRQGSVdP(Sox)G-NH2 as substrate after 5 mins by Omnia Kinase Assay
[2] = molecular target: Casein kinase II subunit alpha' (Homo sapiens) (UniProt P19784); assay: Binding affinity to CK2A2 (unknown origin) assessed as change in melting temperature at 10 uM incubated for 10 mins using SYPRO orange dye by RT-PCR-based fluorescence assay
Procedure, shortened: (§1)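 Recombinant kinase domain at 2 μM in 10 mM HEPES pH 7.5, 500 mM NaCl, mixed with 10 μM inhibitor for 10 min at room temperature; SYPRO orange added at 1:1000; temperature-dependent unfolding fluorescence read on a real-time PCR instrument; Tm shift derived by a previously described method.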

[3] = Inhibition of recombinant CLK3 A319V mutant (unknown origin) using Ac-ERMRPRKRQGSVdP(Sox)G-NH2 as substrate after 5 mins by Omnia Kinase Assay; parameters: species or system Homo sapiens
[4] = molecular target: T1, Dual specificity protein kinase CLK3; settings: dose 10.0 µM, time 10.0 min
Target sequence in this assay (P49761 whole entry, looked up): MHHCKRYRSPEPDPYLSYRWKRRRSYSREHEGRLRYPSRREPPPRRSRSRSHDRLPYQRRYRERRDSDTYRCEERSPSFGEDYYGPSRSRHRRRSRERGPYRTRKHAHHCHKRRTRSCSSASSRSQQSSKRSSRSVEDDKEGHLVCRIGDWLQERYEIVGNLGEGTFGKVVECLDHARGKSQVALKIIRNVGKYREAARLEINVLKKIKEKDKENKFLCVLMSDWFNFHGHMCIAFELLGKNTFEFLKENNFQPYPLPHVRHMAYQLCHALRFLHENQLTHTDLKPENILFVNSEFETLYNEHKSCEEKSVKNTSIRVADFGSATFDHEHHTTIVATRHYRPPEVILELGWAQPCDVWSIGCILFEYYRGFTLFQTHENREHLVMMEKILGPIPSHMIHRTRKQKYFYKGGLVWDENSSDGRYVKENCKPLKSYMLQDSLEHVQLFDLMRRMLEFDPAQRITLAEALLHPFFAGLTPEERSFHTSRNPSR

[5] = Inhibition of CLK1 V324A mutant (unknown origin) expressed in HEK293 cells incubated for 2 hrs followed by NanoBRET NanoGlo Substrate addition by NanoBRET assay; assay type: cell-based, Homo sapiens
Homo sapiens [6] = species: Homo sapiens; assay: Selectivity ratio of Ki for CLK1 V324A mutant (unknown origin) expressed in HEK293 cells to Ki for wild type CLK1 (unknown origin); assay type: cell-based
Procedure, shortened: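 Full-length CLK1 wild type and V324A, NanoLuc-fused (N-terminal for WT, C-terminal for mutant), transfected into HEK293T cells and expressed for 20 h at 37 °C, 5% CO2. Cells in Opti-MEM were incubated 2 h with serially varied inhibitor plus 1 μM Tracer K5. BRET was read at 450/610 nm, and mBU was fitted to give IC50. […] Biological duplicates; mutant/WT Ki ratio.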

[7] = molecular target: T2, Serine/threonine-protein kinase haspin (Homo sapiens) (UniProt Q8TF76); assay: Binding affinity to haspin (unknown origin) assessed as change in melting temperature at 10 uM incubated for 10 mins using SYPRO orange dye by RT-PCR-based fluorescence assay; procedure, shortened: as §1
T2 sequence (whole entry): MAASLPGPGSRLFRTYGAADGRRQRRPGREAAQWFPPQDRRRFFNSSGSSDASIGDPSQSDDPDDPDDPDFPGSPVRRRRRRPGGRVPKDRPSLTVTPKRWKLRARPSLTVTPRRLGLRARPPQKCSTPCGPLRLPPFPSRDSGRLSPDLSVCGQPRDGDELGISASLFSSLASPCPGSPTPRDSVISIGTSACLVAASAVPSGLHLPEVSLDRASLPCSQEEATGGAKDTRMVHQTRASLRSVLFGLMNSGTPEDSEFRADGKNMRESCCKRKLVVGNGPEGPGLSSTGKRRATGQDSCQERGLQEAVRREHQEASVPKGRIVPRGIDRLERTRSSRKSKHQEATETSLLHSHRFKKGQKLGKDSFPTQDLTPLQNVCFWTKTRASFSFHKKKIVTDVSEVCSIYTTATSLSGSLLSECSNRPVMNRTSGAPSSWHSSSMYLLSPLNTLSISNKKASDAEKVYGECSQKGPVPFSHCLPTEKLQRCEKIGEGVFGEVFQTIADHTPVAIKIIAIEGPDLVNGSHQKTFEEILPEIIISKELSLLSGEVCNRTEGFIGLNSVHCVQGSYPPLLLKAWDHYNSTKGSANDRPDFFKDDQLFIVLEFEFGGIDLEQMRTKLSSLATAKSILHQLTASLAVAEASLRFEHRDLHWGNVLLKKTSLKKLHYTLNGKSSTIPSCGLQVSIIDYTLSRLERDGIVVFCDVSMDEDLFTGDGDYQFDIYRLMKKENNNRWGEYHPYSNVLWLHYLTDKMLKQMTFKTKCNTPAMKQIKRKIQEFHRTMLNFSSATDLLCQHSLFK

[8] = molecular target: cGMP-dependent protein kinase 1 (Homo sapiens) (UniProt Q13976); settings: dose 10.0 µM, time 10.0 min
[9] = molecular target: Dual specificity protein kinase CLK2 (Homo sapiens) (UniProt P49760); settings: dose 10.0 µM, time 10.0 min
[10] = molecular target: Serine/threonine-protein kinase 33 (Homo sapiens) (UniProt Q9BYT3); assay: Binding affinity to STK33 (unknown origin) assessed as change in melting temperature at 10 uM incubated for 10 mins using SYPRO orange dye by RT-PCR-based fluorescence assay; procedure, shortened: as §1
[11] = molecular target: Tyrosine-protein kinase Fes/Fps (Homo sapiens) (UniProt P07332); assay: Binding affinity to FES (unknown origin) assessed as change in melting temperature at 10 uM incubated for 10 mins using SYPRO orange dye by RT-PCR-based fluorescence assay; procedure, shortened: as §1
[12] = molecular target: T3, Dual specificity protein kinase CLK1 (Homo sapiens, UniProt P49759); assay: Inhibition of full length wild type CLK1 (unknown origin) expressed in HEK293 cells incubated for 2 hrs followed by NanoBRET NanoGlo Substrate addition by NanoBRET assay; assay type: cell-based
[13] = molecular target: Serine/threonine-protein kinase 17A (Homo sapiens) (UniProt Q9UEE5); assay: Binding affinity to DRAK1 (unknown origin) assessed as change in melting temperature at 10 uM incubated for 10 mins using SYPRO orange dye by RT-PCR-based fluorescence assay; procedure, shortened: as §1
[14] = molecular target: T4, Dual specificity protein kinase CLK4 (Homo sapiens, UniProt Q9HAZ1); settings: dose 10.0 µM, time 10.0 min
Target sequence in this assay (Q9HAZ1 whole entry, looked up): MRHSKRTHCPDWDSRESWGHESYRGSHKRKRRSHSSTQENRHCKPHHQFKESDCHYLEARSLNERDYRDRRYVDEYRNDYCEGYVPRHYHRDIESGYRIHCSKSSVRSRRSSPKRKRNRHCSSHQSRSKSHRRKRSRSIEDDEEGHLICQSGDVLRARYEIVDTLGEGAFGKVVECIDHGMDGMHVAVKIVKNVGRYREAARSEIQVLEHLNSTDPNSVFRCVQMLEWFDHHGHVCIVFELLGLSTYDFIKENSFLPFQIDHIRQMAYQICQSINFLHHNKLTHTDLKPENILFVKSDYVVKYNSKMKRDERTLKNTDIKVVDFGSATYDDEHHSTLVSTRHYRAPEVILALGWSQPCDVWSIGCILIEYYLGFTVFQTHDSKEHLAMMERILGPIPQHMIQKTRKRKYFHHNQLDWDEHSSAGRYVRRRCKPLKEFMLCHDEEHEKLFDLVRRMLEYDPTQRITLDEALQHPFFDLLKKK

[15] = molecular target: cAMP-dependent protein kinase catalytic subunit PRKX (Homo sapiens) (UniProt P51817); assay: Binding affinity to PRKX (unknown origin) assessed as change in melting temperature at 10 uM incubated for 10 mins using SYPRO orange dye by RT-PCR-based fluorescence assay; procedure, shortened: as §1
[16] = molecular target: T5, Dual specificity tyrosine-phosphorylation-regulated kinase 1A (Homo sapiens, UniProt Q13627); assay: Inhibition of DYRK1A (unknown origin) by radiometric assay
[17] = molecular target: T2, Serine/threonine-protein kinase haspin (Homo sapiens); assay: Inhibition of human Haspin assessed as residual activity at 1 uM relative to control
[18] = molecular target: T4, Dual specificity protein kinase CLK4; assay: Inhibition of human CLK4 by radiometric assay
[19] = molecular target: Homeodomain-interacting protein kinase 1 (Homo sapiens, UniProt Q86Z02); assay: Inhibition of human HIPK1 by radiometric assay
[20] = molecular target: High affinity nerve growth factor receptor (Homo sapiens) (UniProt P04629); assay: Inhibition of human TrkA assessed as residual activity at 1 uM relative to control
[21] = molecular target: Homeodomain-interacting protein kinase 3 (Homo sapiens, UniProt Q9H422); assay: Inhibition of human HIPK3 by radiometric assay
[22] = molecular target: Homeodomain-interacting protein kinase 2 (Homo sapiens, UniProt Q9H2X6); assay: Inhibition of human HIPK2 by radiometric assay
[23] = molecular target: Interleukin-1 receptor-associated kinase 4 (Homo sapiens) (UniProt Q9NWZ3); assay: Inhibition of human IRAK4 assessed as residual activity at 1 uM relative to control
[24] = molecular target: Dual specificity tyrosine-phosphorylation-regulated kinase 2 (Homo sapiens, UniProt Q92630); assay: Inhibition of human DYRK2 by radiometric assay
[25] = molecular target: Glycogen synthase kinase-3 beta (Homo sapiens) (UniProt P49841); assay: Inhibition of human GSK3B assessed as residual activity at 1 uM relative to control
[26] = molecular target: T3, Dual specificity protein kinase CLK1; settings: dose 10.0 µM, time 10.0 min
Target sequence in this assay (P49759 whole entry, looked up): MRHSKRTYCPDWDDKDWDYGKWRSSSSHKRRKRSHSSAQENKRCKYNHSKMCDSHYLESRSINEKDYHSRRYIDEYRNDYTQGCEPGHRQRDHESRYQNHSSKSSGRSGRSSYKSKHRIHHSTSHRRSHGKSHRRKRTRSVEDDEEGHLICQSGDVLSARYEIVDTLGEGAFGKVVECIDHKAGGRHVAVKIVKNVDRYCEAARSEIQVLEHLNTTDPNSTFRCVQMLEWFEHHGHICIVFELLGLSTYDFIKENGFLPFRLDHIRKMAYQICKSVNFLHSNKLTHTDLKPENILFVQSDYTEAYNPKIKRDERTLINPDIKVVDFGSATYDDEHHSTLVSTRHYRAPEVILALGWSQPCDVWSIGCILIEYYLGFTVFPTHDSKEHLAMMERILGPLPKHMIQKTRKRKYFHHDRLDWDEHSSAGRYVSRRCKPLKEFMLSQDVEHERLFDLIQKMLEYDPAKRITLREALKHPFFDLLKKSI

Homo sapiens [27] = species: Homo sapiens; assay: Binding affinity to CLK3 A319V mutant (unknown origin) assessed as change in melting temperature at 10 uM incubated for 10 mins using SYPRO orange dye by RT-PCR-based fluorescence assay; procedure, shortened: as §1
Homo sapiens [28] = species: Homo sapiens; assay: Binding affinity to CLK1 V324A mutant (unknown origin) assessed as change in melting temperature at 10 uM incubated for 10 mins using SYPRO orange dye by RT-PCR-based fluorescence assay; procedure, shortened: as §1
[29] = molecular target: Serine/threonine-protein kinase pim-3 (Homo sapiens) (UniProt Q86V86); assay: Binding affinity to PIM3 (unknown origin) assessed as change in melting temperature at 10 uM incubated for 10 mins using SYPRO orange dye by RT-PCR-based fluorescence assay; procedure, shortened: as §1
[30] = molecular target: Serine/threonine-protein kinase 17B (Homo sapiens) (UniProt O94768); assay: Binding affinity to DRAK2 (unknown origin) assessed as change in melting temperature at 10 uM incubated for 10 mins using SYPRO orange dye by RT-PCR-based fluorescence assay; procedure, shortened: as §1
[31] = molecular target: T6, Dual specificity tyrosine-phosphorylation-regulated kinase 2 (Homo sapiens) (UniProt Q92630); assay: Binding affinity to DYRK2 (unknown origin) assessed as change in melting temperature at 10 uM incubated for 10 mins using SYPRO orange dye by RT-PCR-based fluorescence assay; procedure, shortened: as §1
T6 sequence (whole entry): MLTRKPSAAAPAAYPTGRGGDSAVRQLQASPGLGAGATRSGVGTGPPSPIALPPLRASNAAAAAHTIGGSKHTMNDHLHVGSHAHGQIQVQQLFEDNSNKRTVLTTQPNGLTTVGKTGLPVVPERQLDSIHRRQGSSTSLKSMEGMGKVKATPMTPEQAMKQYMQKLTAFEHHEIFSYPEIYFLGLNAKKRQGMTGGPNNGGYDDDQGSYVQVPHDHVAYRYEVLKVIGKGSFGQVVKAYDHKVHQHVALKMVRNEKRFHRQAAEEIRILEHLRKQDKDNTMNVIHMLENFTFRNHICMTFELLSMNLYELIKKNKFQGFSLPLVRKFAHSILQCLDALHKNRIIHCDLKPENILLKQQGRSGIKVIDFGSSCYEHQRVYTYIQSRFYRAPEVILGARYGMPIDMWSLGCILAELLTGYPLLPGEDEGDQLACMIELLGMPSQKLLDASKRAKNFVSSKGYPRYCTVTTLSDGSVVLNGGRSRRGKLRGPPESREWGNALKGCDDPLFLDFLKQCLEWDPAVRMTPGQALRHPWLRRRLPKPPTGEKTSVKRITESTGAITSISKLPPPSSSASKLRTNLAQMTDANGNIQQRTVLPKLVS

[32] = molecular target: Casein kinase I isoform epsilon (Homo sapiens) (UniProt P49674); assay: Binding affinity to CSNK1E (unknown origin) assessed as change in melting temperature at 10 uM incubated for 10 mins using SYPRO orange dye by RT-PCR-based fluorescence assay; procedure, shortened: as §1
[33] = molecular target: T5, Dual specificity tyrosine-phosphorylation-regulated kinase 1A; settings: dose 10.0 µM, time 10.0 min
[34] = molecular target: Serine/threonine-protein kinase pim-1 (Homo sapiens) (UniProt P11309); assay: Binding affinity to PIM1 (unknown origin) assessed as change in melting temperature at 10 uM incubated for 10 mins using SYPRO orange dye by RT-PCR-based fluorescence assay

Sequence of Dual specificity protein kinase CLK2 (Homo sapiens) (P49760 whole entry, looked up): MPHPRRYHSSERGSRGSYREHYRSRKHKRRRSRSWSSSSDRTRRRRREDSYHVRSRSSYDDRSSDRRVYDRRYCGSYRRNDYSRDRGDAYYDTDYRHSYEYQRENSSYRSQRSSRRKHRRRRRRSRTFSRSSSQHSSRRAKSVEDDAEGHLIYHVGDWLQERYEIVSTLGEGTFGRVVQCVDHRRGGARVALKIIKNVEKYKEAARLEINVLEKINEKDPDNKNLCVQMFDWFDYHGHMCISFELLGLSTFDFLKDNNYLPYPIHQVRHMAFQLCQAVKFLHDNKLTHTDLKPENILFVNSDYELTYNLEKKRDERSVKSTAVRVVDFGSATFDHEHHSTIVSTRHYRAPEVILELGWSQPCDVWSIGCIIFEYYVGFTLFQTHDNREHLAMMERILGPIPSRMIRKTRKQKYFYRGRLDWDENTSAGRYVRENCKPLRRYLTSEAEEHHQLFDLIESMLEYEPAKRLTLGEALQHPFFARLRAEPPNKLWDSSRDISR
Sequence of cGMP-dependent protein kinase 1 (Homo sapiens) (Q13976 whole entry): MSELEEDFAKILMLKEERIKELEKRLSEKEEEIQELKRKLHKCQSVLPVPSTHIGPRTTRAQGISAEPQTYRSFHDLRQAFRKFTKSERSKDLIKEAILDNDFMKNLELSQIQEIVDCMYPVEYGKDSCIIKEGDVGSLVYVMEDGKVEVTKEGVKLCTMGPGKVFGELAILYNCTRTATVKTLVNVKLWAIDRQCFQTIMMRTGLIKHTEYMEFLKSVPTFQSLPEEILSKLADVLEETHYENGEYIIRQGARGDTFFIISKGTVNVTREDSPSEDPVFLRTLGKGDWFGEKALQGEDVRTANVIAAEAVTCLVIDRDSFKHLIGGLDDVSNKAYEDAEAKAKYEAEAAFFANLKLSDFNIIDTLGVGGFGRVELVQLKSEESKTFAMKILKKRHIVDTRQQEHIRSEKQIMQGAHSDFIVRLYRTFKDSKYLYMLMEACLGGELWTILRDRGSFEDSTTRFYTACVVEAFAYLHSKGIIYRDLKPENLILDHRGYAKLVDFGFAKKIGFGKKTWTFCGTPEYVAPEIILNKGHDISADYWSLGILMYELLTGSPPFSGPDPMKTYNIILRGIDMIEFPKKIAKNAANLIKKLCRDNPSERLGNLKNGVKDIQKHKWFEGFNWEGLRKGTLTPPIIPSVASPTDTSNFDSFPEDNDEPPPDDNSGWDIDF
Sequence of Interleukin-1 receptor-associated kinase 4 (Homo sapiens) (Q9NWZ3 whole entry): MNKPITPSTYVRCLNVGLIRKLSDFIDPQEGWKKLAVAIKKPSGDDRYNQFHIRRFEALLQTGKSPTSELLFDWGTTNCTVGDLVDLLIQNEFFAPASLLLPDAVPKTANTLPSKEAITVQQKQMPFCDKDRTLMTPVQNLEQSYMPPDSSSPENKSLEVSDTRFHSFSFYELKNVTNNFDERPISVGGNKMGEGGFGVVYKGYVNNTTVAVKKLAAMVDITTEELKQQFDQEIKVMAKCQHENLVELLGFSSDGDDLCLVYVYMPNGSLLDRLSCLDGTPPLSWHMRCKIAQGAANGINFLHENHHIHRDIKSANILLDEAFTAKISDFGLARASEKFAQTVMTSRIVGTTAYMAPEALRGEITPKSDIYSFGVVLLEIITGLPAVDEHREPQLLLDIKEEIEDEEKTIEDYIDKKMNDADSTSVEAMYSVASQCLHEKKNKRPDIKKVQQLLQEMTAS
Sequence of Casein kinase I isoform epsilon (Homo sapiens) (P49674 whole entry, looked up, canonical isoform): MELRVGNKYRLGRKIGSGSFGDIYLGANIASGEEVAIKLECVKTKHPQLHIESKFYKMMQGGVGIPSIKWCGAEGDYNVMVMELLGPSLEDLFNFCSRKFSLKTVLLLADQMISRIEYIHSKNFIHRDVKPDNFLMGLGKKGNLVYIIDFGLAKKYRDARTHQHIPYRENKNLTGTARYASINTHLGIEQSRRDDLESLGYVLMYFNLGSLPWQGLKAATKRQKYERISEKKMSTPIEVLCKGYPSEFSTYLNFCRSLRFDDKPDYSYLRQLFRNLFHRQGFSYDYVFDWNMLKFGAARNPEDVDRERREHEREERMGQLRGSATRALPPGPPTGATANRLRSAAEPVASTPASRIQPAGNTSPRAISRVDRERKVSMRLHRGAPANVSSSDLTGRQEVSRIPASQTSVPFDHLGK
Sequence of Serine/threonine-protein kinase 33 (Homo sapiens) (Q9BYT3 whole entry, looked up): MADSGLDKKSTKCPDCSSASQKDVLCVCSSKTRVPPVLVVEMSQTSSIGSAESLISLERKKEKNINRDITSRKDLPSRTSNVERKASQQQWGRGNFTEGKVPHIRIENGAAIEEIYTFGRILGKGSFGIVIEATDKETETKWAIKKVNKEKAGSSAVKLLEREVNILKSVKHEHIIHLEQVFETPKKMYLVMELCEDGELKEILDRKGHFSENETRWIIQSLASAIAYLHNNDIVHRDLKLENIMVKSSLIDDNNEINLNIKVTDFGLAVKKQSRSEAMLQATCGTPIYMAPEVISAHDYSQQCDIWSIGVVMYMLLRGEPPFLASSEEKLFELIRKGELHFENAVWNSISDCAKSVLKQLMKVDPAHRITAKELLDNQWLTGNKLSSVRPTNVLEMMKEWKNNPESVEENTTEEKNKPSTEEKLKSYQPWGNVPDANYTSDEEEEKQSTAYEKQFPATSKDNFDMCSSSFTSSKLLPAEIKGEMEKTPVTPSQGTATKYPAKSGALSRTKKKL
Sequence of Glycogen synthase kinase-3 beta (Homo sapiens) (P49841 whole entry, looked up): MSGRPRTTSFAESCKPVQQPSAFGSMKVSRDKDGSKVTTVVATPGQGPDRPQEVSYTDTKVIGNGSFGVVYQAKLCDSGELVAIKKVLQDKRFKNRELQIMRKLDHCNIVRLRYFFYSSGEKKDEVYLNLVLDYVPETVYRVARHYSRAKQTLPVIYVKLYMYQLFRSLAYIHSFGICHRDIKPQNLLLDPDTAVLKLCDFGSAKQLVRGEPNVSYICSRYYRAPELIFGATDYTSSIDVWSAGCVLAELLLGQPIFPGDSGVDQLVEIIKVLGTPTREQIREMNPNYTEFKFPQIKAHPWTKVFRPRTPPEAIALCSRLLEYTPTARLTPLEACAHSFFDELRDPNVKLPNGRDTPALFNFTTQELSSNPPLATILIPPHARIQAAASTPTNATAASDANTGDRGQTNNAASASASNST

Ki [1]: 26.9 µM | ΔTm [2]: > 4 °C | Ki [3]: 850 nM | ΔTm [4]: 1.4 °C | ΔTm [7]: > 4 °C | ΔTm [8]: > 6 °C | ΔTm [9]: 3.5 °C | ΔTm [10]: > 4 °C | ΔTm [11]: > 4 °C | Ki [12]: 140 nM | ΔTm [13]: > 4 °C | ΔTm [14]: > 4 °C | ΔTm [15]: > 4 °C
Structure (SMILES): Cn1c2c(c3ccc(Cl)c(Cl)c31)C(C#N)C1(CCNCC1)NC2=O (stereo unspecified)
Ki [5]: 2810 nM | Ratio Ki (Homo sapiens [6]): 20.6

Structure (SMILES): Cn1cc(-c2ccc3occ(-c4cccc(-c5ccncc5)c4)c3n2)cn1
IC50 [16]: 213 nM | Activity [17]: < 50% | IC50 [18]: 12 nM | IC50 [19]: 187 nM | Activity [20]: < 50% | IC50 [21]: 159 nM | IC50 [22]: 29 nM | Activity [23]: < 50% | IC50 [24]: 1310 nM | Activity [25]: < 50%

ΔTm [4]: 2.3 °C | ΔTm [26]: 9.8 °C | ΔTm [9]: 4.9 °C | ΔTm [14]: 10.1 °C
Structure (SMILES): O=C1NCc2ccc3c(-c4cccc(Cl)c4)c[nH]c3c21

ΔTm (Homo sapiens [27]): 5.5 °C | ΔTm [4]: 2 °C | ΔTm [26]: 9 °C | ΔTm [9]: 8.4 °C | ΔTm [14]: 9 °C | ΔTm (Homo sapiens [28]): 2.5 °C
Structure (SMILES): CCOc1ccc2c(-c3ccnc(Nc4cc(OC)cc(C(F)(F)F)c4)n3)cnn2n1
Ratio Ki (Homo sapiens [6]): 9

ΔTm [4]: 4.8 °C | ΔTm [26]: 12.3 °C | ΔTm [9]: 8.3 °C
Structure (SMILES): Cn1cc(-c2ccc3occ(-c4cccc(Oc5ccccc5)c4)c3n2)cn1

ΔTm [29]: > 4 °C | ΔTm [30]: > 6 °C | ΔTm [26]: > 6 °C | ΔTm [31]: > 6 °C | ΔTm [9]: > 6 °C
Structure (SMILES): Nc1nccc(-c2ccc3noc(-c4ccc(Cl)cc4)c3c2)n1

ΔTm (Homo sapiens [27]): 9.2 °C | ΔTm [4]: 3.4 °C | ΔTm [26]: 10.3 °C | ΔTm [9]: 7 °C | ΔTm [14]: 9.6 °C | ΔTm (Homo sapiens [28]): 3.8 °C
Structure (SMILES): COC(=N)c1nc2ccc3ncnc(Nc4ccc(OC)cc4F)c3c2s1

ΔTm [32]: > 4 °C | Ki [3]: 320 nM | ΔTm [29]: > 4 °C | ΔTm [4]: 3 °C | ΔTm [33]: > 6 °C | ΔTm [26]: > 6 °C | ΔTm [34]: > 4 °C | ΔTm [31]: > 6 °C | ΔTm [9]: > 4 °C | ΔTm [14]: > 6 °C
Structure (SMILES): CCN1/C(=C\C(C)=O)Sc2ccc(OC)cc21

Structure (SMILES): CCOC(=O)c1c(/C(C#N)=C/N)c2ccc(Cl)c(Cl)c2n1C
Ratio Ki (Homo sapiens [6]): 9

Source: ChEMBL document CHEMBL4725345, “DFG-1 Residue Controls Inhibitor Binding Mode and Affinity, Providing a Basis for Rational Design of Kinase Inhibitor Selectivity” (J Med Chem, 2020)
